Among the data in ChEMBL document CHEMBL2331482, “Synthesis of some new 2-(3-pyridyl)-4,5-disubstituted thiazoles as potent antimicrobial agents” (2013) are MIC values, retold here.

Type in all cases: functional
For one assay, the system named is Bacillus subtilis. The assay is described as follows: Antibacterial activity against Bacillus subtilis RCMB 010063 assessed as growth inhibition after 24 hrs by twofold serial dilution method. Conditions: RCMB 010063, 24 h. The method, boiled down:
(§1)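 Broth microdilution in Müller–Hinton broth, 96-well plates. Only compounds giving disc-diffusion zones >10 mm were tested. DMF stocks (1000 µg/mL) were diluted twofold to a final 500–0.007 µg/mL, with about 10^6 CFU/mL bacteria. Sealed plates ran 24 h at 37 °C in a humid chamber. MIC was the lowest concentration with no visible turbidity. DMF and uninoculated-medium controls were included.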

Another assay has as its system Talaromyces marneffei. The assay is described as follows: Antifungal activity against Penicillium marneffei RCMB 01267 assessed as growth inhibition after 48 hrs by twofold serial dilution method. Conditions: RCMB 01267, 48 h. The method, boiled down:
(§2)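 Fungi were tested by microdilution in Sabouraud liquid medium. Only compounds with disc-diffusion zones >10 mm went on to this test. DMF stocks (1000 µg/mL) were serially diluted twofold to 500–0.007 µg/mL. Sealed plates were held 48 h at 25 °C in a humid chamber. MIC was the lowest concentration without visible turbidity. DMF and uninoculated-medium controls ran in parallel.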

The subject of another assay is Neisseria gonorrhoeae. The assay is described as follows: Antibacterial activity against Neisseria gonorrhoeae RCMB 010076 assessed as growth inhibition after 24 hrs by twofold serial dilution method. The method, boiled down:
as §1

Another assay relates to Geotrichum candidum. Description: Antifungal activity against Geotricum candidum RCMB 05096 assessed as growth inhibition after 48 hrs by twofold serial dilution method. Conditions: RCMB 05096, 48 h. The method, boiled down: as §2
In a further assay the test system is Enterococcus faecalis. The assay is described as follows: Antibacterial activity against Enterococcus faecalis RCMB 010068 assessed as growth inhibition after 24 hrs by twofold serial dilution method. The method, boiled down: as §1
Another assay has as its system Staphylococcus aureus. Description: Antibacterial activity against Staphylococcus aureus RCMB 010027 assessed as growth inhibition after 24 hrs by twofold serial dilution method. Conditions: RCMB 010027, 24 h. An outline of the steps:
as §1

A further assay deals with Streptococcus pyogenes. The assay is described as follows: Antibacterial activity against Streptococcus pyogenes RCMB 010015 assessed as growth inhibition after 24 hrs by twofold serial dilution method. An outline of the steps:
as §1

The test system of another assay is Proteus vulgaris. Description: Antibacterial activity against Proteus vulgaris RCMB 010085 assessed as growth inhibition after 24 hrs by twofold serial dilution method. The method, boiled down: as §1
Another assay relates to Aspergillus clavatus. Description: Antifungal activity against Aspergillus clavatus RCMB 02593 assessed as growth inhibition after 48 hrs by twofold serial dilution method. Conditions: RCMB 02593, 48 h. The method, boiled down: as §2
Another assay concerns Klebsiella pneumoniae. Description: Antibacterial activity against Klebsiella pneumoniae RCMB 010093 assessed as growth inhibition after 24 hrs by twofold serial dilution method. The method, boiled down: as §1
Another assay relates to Aspergillus fumigatus. Description: Antifungal activity against Aspergillus fumigatus RCMB 02564 assessed as growth inhibition after 48 hrs by twofold serial dilution method. Conditions: RCMB 02564, 48 h. The method, boiled down:
as §2

The subject of a further assay is Candida albicans. Description: Antifungal activity against Candida albicans RCMB 05035 assessed as growth inhibition after 48 hrs by twofold serial dilution method. The method, boiled down: as §2
The test system of the next assay is Shigella flexneri. Description: Antibacterial activity against Shigella flexneri RCMB 0100542 assessed as growth inhibition after 24 hrs by twofold serial dilution method. An outline of the steps:
as §1

The subject of a further assay is Pseudomonas aeruginosa. Description: Antibacterial activity against Pseudomonas aeruginosa RCMB 010043 assessed as growth inhibition after 24 hrs by twofold serial dilution method. The method, boiled down:
as §1

Assay [1] relates to Staphylococcus epidermidis. The assay is described as follows: Antibacterial activity against Staphylococcus epidermidis RCMB 010024 assessed as growth inhibition after 24 hrs by twofold serial dilution method. Conditions: RCMB 010024, 24 h. An outline of the steps: as §1

Values after ≈ are worked out from the molar mass of the structure shown. Active and inactive are the calls of the source. The rule behind the calls is not given here.

`Cc1csc(-c2cccnc2)n1`: the MIC (as a rule, the lowest concentration found to suppress growth) came out at 1.95 mg/L (≈ 11.1 µM) in the assay with Bacillus subtilis; 3.9 mg/L (≈ 22.1 µM) in the assay with Talaromyces marneffei; 62.5 mg/L (≈ 355 µM) in the assay on Neisseria gonorrhoeae (RCMB 010076, 24 h); 1.95 mg/L (≈ 11.1 µM) in the assay with Geotrichum candidum; 31.2 mg/L (≈ 177 µM) with Enterococcus faecalis (RCMB 010068, 24 h); 0.97 mg/L (≈ 5.5 µM) in the assay with Staphylococcus aureus. In addition, the minimal inhibitory concentration (MIC) was 15.6 mg/L (≈ 88.7 µM) with Streptococcus pyogenes (RCMB 010015, 24 h); 3.9 mg/L (≈ 22.1 µM) with Proteus vulgaris (RCMB 010085, 24 h); 15.6 mg/L (≈ 88.7 µM) with Aspergillus clavatus; 1.95 mg/L (≈ 11.1 µM) in the assay on Klebsiella pneumoniae (RCMB 010093, 24 h); 7.81 mg/L (≈ 44.3 µM) with Aspergillus fumigatus; 31.2 mg/L (≈ 177 µM) with Candida albicans (RCMB 05035, 48 h). Further, the MIC amounted to 3.9 mg/L (≈ 22.1 µM) in the assay on Shigella flexneri (RCMB 0100542, 24 h); 125 mg/L (≈ 709 µM) in the assay with Pseudomonas aeruginosa (RCMB 010043, 24 h); 0.97 mg/L (≈ 5.5 µM) in assay [1].

For `Cc1nc(-c2cccnc2)sc1C(=O)/C=C/c1ccc(Cl)cc1`, the MIC with Bacillus subtilis came out at 31.2 mg/L (≈ 91.7 µM); in the assay on Talaromyces marneffei, 62.5 mg/L (≈ 183 µM); with Geotrichum candidum it was 31.2 mg/L (≈ 91.7 µM); in the assay on Staphylococcus aureus, 62.5 mg/L (≈ 183 µM); in the assay on Proteus vulgaris (RCMB 010085, 24 h) it was 62.5 mg/L (≈ 183 µM); in the assay on Aspergillus clavatus it was 125 mg/L (≈ 367 µM). The MIC is 31.2 mg/L (≈ 91.7 µM) with Klebsiella pneumoniae (RCMB 010093, 24 h); 62.5 mg/L (≈ 183 µM) in the assay with Aspergillus fumigatus; 250 mg/L (≈ 733 µM) in the assay with Candida albicans (RCMB 05035, 48 h); 31.2 mg/L (≈ 91.7 µM) in [1]. The MIC entry in the assay on Neisseria gonorrhoeae, in the assay with Enterococcus faecalis, in the assay on Streptococcus pyogenes, in the assay on Shigella flexneri and in the assay on Pseudomonas aeruginosa was “inactive” each time.

Take `Cc1nc(-c2cccnc2)sc1C1=NNC(c2ccc(Cl)cc2)C1` (stereo not given): the MIC was determined as 62.5 mg/L (≈ 176 µM) in the assay on Bacillus subtilis; 250 mg/L (≈ 704 µM) with Talaromyces marneffei; 125 mg/L (≈ 352 µM) in the assay with Geotrichum candidum; 125 mg/L (≈ 352 µM) with Enterococcus faecalis (RCMB 010068, 24 h); 125 mg/L (≈ 352 µM) in the assay on Staphylococcus aureus; 125 mg/L (≈ 352 µM) in the assay with Aspergillus clavatus. Further, the MIC in the assay on Aspergillus fumigatus was determined as 125 mg/L (≈ 352 µM); in [1], 62.5 mg/L (≈ 176 µM). The MIC result with Neisseria gonorrhoeae, with Streptococcus pyogenes, in the assay on Proteus vulgaris, with Klebsiella pneumoniae, in the assay on Candida albicans and in the assay on Shigella flexneri was “inactive” throughout. For the same compound, the MIC result in the assay on Pseudomonas aeruginosa was “inactive”.

In the case of GENTAMICIN, the minimal inhibitory concentration (MIC) was 7.81 mg/L with Neisseria gonorrhoeae; 1.95 mg/L in the assay with Proteus vulgaris; 0.24 mg/L with Klebsiella pneumoniae; 0.48 mg/L in the assay on Shigella flexneri; 31.2 mg/L in the assay on Pseudomonas aeruginosa.

Turning to `Cc1nc(-c2cccnc2)sc1C1=NNC(c2ccc(F)cc2F)C1` (stereo not given), the MIC was determined as 62.5 mg/L (≈ 175 µM) in the assay on Bacillus subtilis; 250 mg/L (≈ 701 µM) in the assay with Talaromyces marneffei; 125 mg/L (≈ 351 µM) in the assay with Geotrichum candidum; 125 mg/L (≈ 351 µM) in the assay with Enterococcus faecalis (RCMB 010068, 24 h); 125 mg/L (≈ 351 µM) in the assay with Staphylococcus aureus; 125 mg/L (≈ 351 µM) in the assay with Aspergillus clavatus. Besides, the MIC (with Aspergillus fumigatus; in assay [1]) was 125 mg/L (≈ 351 µM) each time. For the same compound, the MIC result with Neisseria gonorrhoeae, with Streptococcus pyogenes, in the assay with Proteus vulgaris, in the assay on Klebsiella pneumoniae, in the assay on Candida albicans and with Shigella flexneri was “inactive” throughout. Moreover, the MIC result with Pseudomonas aeruginosa was “inactive”.

On to `COc1ccc(C2CC(c3sc(-c4cccnc4)nc3C)=NN2)cc1` (stereo not given), for which the MIC amounted to 15.6 mg/L (≈ 44.6 µM) in the assay with Bacillus subtilis; 62.5 mg/L (≈ 178 µM) in the assay on Talaromyces marneffei; 500 mg/L (≈ 1430 µM) with Neisseria gonorrhoeae (RCMB 010076, 24 h); 31.2 mg/L (≈ 89.2 µM) in the assay with Geotrichum candidum; 250 mg/L (≈ 713 µM) in the assay with Enterococcus faecalis (RCMB 010068, 24 h); 15.6 mg/L (≈ 44.6 µM) in the assay on Staphylococcus aureus. Further, the minimum inhibitory concentration (MIC) in the assay with Proteus vulgaris (RCMB 010085, 24 h) worked out at 31.2 mg/L (≈ 89.2 µM); in the assay with Aspergillus clavatus, 62.5 mg/L (≈ 178 µM); in the assay on Klebsiella pneumoniae (RCMB 010093, 24 h), 62.5 mg/L (≈ 178 µM); with Aspergillus fumigatus it was 31.2 mg/L (≈ 89.2 µM); in the assay with Candida albicans (RCMB 05035, 48 h) it was 250 mg/L (≈ 713 µM); with Shigella flexneri (RCMB 0100542, 24 h) it was 62.5 mg/L (≈ 178 µM). The MIC in assay [1] was found to be 15.6 mg/L (≈ 44.6 µM). Besides, the MIC result in the assay on Streptococcus pyogenes and in the assay on Pseudomonas aeruginosa was “inactive” throughout.
